In ChEMBL document CHEMBL1127592, “Synthesis and SAR studies of novel triazolopyrimidine derivatives as potent, orally active angiotensin II receptor antagonists” (J Med Chem, 1994):

How the values were obtained:
[1] = target: T1, Type-1 angiotensin II receptor B (Rattus norvegicus, UniProt P29089); experiment: Displacement of [125I]-Sar1-Ile8-A II from rat adrenal Angiotensin-1 (AT-1) receptor
T1 sequence (P29089 whole entry): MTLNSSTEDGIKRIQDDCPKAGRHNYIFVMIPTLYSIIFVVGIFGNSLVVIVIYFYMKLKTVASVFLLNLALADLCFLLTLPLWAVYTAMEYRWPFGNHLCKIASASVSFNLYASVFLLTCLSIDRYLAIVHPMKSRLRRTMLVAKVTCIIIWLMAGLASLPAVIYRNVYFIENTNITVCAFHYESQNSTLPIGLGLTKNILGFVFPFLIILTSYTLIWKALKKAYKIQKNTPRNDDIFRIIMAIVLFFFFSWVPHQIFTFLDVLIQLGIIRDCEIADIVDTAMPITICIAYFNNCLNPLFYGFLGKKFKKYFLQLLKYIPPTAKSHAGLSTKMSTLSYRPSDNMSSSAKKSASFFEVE

[2] = system: Rattus norvegicus; experiment: Change in mean arterial blood pressure in renal artery ligated hypertensive rats, orally dosed at 1 mg/kg; format: functional; conditions: route oral
How it was run: (§1)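 Male CD Sprague-Dawley rats (250-270 g), left renal artery ligated under ketamine (100 mg/kg ip); catheterized for direct recording 2-3 days before test. Single oral gavage, 3-7 rats/group. MAP recorded before and for 16 h after dosing; value is maximal MAP decrease, mean ± SEM; decrease under 15 mmHg counted as no effect.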

[3] = system: Rattus norvegicus; experiment: Change in systolic arterial blood pressure in renal artery ligated hypertensive rats, orally dosed at 10 mg/kg; format: functional; conditions: route oral
How it was run: (§2)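 Conscious male CD Sprague-Dawley rats (250-270 g) with left renal artery ligated several days earlier under ketamine. Single oral gavage, 3-8 rats/group. Systolic pressure by indirect tail-cuff sphygmomanometry before and 3 h post-dose; change reported as SAP decrease at 3 h, mean ± SEM.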

[4] = system: Rattus norvegicus; experiment: Compound at a dose of 10 mg/kg was administered orally and evaluated for change in systolic arterial blood pressure in renal artery ligated hypertensive rats; format: functional; conditions: route oral; how it was run: as §2
[5] = target: T2, Type-2 angiotensin II receptor (Rattus norvegicus, UniProt P35351); experiment: In vitro binding affinity against angiotensin-2 (AT-2) receptor in rat adrenal
T2 sequence (P35351 whole entry): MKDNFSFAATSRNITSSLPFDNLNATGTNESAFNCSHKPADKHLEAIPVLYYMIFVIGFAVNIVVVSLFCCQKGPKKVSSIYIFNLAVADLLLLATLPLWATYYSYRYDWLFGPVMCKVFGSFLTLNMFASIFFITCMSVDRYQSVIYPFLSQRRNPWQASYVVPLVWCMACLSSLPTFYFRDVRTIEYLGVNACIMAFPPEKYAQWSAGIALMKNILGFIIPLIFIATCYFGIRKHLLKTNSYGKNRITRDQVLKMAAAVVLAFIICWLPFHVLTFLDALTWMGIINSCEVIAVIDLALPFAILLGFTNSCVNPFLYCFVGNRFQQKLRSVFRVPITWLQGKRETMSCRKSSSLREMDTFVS
How it was run: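 Rat adrenal membranes (25-40 μg protein) in Tris-HCl 50 mM, MgCl2 5 mM, 0.25% BSA, pH 7.2, with 0.2 nM [125I]Sar1-Ile8-AII and drug at 10^-9 to 10^-4 M, 60 min, 25 °C. 20 mM DTT included or omitted to separate AT1 and AT2 binding. Nonspecific binding with 1 μM AII; filtration. IC50 by log-logit, Ki by LIGAND; one experiment in triplicate.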

[6] = system: Rattus norvegicus; experiment: Compound at a dose of 1 mg/kg was administered orally and evaluated for change in mean arterial blood pressure in renal artery ligated hypertensive rats; format: functional; conditions: route oral; how it was run: as §1

SMILES | Ki [1] [nM] | Ki [5] [nM] | Change in blood pressure [2] [mmHg] | Change in blood pressure [3] [mmHg] | Change in blood pressure [4] [mmHg] | Change in blood pressure [6] [mmHg]
CCCc1nc(C)n2cnnc2c1Cc1ccc(-c2ccccc2-c2nn[nH]n2)cc1 | 10 | – | -24.2 | -77.2 | – | –
CCCc1nc(C)n2nc(CC(=O)OCC)nc2c1Cc1ccc(-c2ccccc2-c2nn[nH]n2)cc1 | 9 | – | -18.1 | -84 | – | –
CCCCc1nc(C)n2nc(O)nc2c1Cc1ccc(-c2ccccc2C(=O)O)cc1 | 622 | – | – | -23.5 | – | –
CCCCc1nc(Cl)c(CO)n1Cc1ccc(-c2ccccc2-c2nnn[nH]2)cc1 [LOSARTAN] | – | – | -32.9 | -104.2 | – | –
Cc1nc(C2CC2)c(Cc2ccc(-c3ccccc3-c3nn[nH]n3)cc2)c2nc(O)nn12 | 82 | – | -12.3 | -51.1 | – | –
CCCc1ncn2nc(O)nc2c1Cc1ccc(-c2ccccc2-c2nn[nH]n2)cc1 | 46 | – | -17.9 | -38.3 | – | –
CCCCc1nc(C)n2c(S)nnc2c1Cc1ccc(-c2ccccc2-c2nn[nH]n2)cc1 | 106 | – | -24.3 | -86.3 | – | –
CCCc1nc(C)n2nc(COC)nc2c1Cc1ccc(-c2ccccc2-c2nn[nH]n2)cc1 | 15 | – | -13.2 | -73.1 | – | –
CCCc1nc(C)n2c(=O)n(C)nc2c1Cc1ccc(-c2ccccc2-c2nn[nH]n2)cc1 | 53 | – | -25.1 | -48.8 | – | –
CCCc1nc(C)n2ncnc2c1Cc1ccc(-c2ccccc2-c2nn[nH]n2)cc1 | 12 | – | -20.1 | -89.7 | – | –
CCc1nc(C)n2nc(O)nc2c1Cc1ccc(-c2ccccc2-c2nn[nH]n2)cc1 | 35 | – | -20.1 | -72.8 | – | –
CCCc1nc(C)n2c(O)nnc2c1Cc1ccc(NC(=O)c2ccccc2S(=O)(=O)O)cc1 | 41 | – | – | -18.3 | – | –
CCCc1nc(C)n2c(=O)n(CCO)nc2c1Cc1ccc(-c2ccccc2-c2nn[nH]n2)cc1 | 6 | – | -25.6 | -67.9 | – | –
CCCc1ncn2ncnc2c1Cc1ccc(-c2ccccc2-c2nn[nH]n2)cc1 | 50 | – | – | -20 | – | –
CCCc1nc(SC)n2c(O)nnc2c1Cc1ccc(-c2ccccc2-c2nn[nH]n2)cc1 | – | – | – | -15.6 | – | –
CCCc1nc(C)n2nc(S(N)(=O)=O)nc2c1Cc1ccc(-c2ccccc2-c2nn[nH]n2)cc1 | 11 | – | -14.5 | -61.3 | – | –
CCCc1nc(C)n2c(S)nnc2c1Cc1ccc(-c2ccccc2-c2nn[nH]n2)cc1 | 127 | – | -22.4 | -90.2 | – | –
CCCc1nc(C)n2[nH]c(=O)nc2c1Cc1ccc(-c2ccccc2-c2nnn[nH]2)cc1 | 24 | 79200 | – | – | -92.2 | -39.6
CCCc1nc(C)n2nc(NCC(=O)OCC)nc2c1Cc1ccc(-c2ccccc2-c2nn[nH]n2)cc1 | 32 | – | -5.7 | -73.6 | – | –
CCCc1nc(C)n2nc(NC)nc2c1Cc1ccc(-c2ccccc2-c2nn[nH]n2)cc1 | 5 | – | -23.6 | -65.3 | – | –
CCCc1nc(C)n2nc(C(=O)OCC)nc2c1Cc1ccc(-c2ccccc2-c2nn[nH]n2)cc1 | 23 | – | -14.9 | -76.7 | – | –
CCCc1nc(C)n2nc(S(=O)(=O)NC)nc2c1Cc1ccc(-c2ccccc2-c2nn[nH]n2)cc1 | 139 | – | -14.1 | -37.2 | – | –
CCCc1nc(C)n2nc(C(F)(F)F)nc2c1Cc1ccc(-c2ccccc2-c2nn[nH]n2)cc1 | 147 | – | – | -11.8 | – | –
CCCc1nc(C)n2c(O)nnc2c1Cc1ccc(-c2ccccc2-c2nn[nH]n2)cc1 | 10 | – | -44.6 | -87.5 | – | –
CCCc1nc(C)n2nc(SCC(=O)OCC)nc2c1Cc1ccc(-c2ccccc2-c2nn[nH]n2)cc1 | 99 | – | – | -26.4 | – | –
CCCc1nc(C)n2nc(SC)nc2c1Cc1ccc(-c2ccccc2-c2nn[nH]n2)cc1 | 174 | – | -11.8 | -32.2 | – | –
CCCc1nc(C)n2nc(-c3ccccc3)nc2c1Cc1ccc(-c2ccccc2-c2nn[nH]n2)cc1 | 175 | – | -13.3 | -48.2 | – | –
CCCc1nc(C)n2nc(S(=O)(=O)N(C)C)nc2c1Cc1ccc(-c2ccccc2-c2nn[nH]n2)cc1 | 185 | – | – | -7.2 | – | –
CCCc1nc(C)n2c(=O)n(CC(=O)OCC)nc2c1Cc1ccc(-c2ccccc2-c2nn[nH]n2)cc1 | 12 | – | -21.6 | -71.7 | – | –

Continued, in another order:

Ki [1] [nM] | Ki [5] [nM] | SMILES | Change in blood pressure [2] [mmHg] | Change in blood pressure [3] [mmHg] | Change in blood pressure [4] [mmHg] | Change in blood pressure [6] [mmHg]
35 | – | CCCc1nc(C)n2nc(C(=O)O)nc2c1Cc1ccc(-c2ccccc2-c2nn[nH]n2)cc1 | -13.4 | -36.4 | – | –
659 | – | CCCc1nc(CCC)n2nc(O)nc2c1Cc1ccc(-c2ccccc2-c2nn[nH]n2)cc1 | -22.2 | -72.6 | – | –
32 | – | CCCc1nc(C)n2nc(C)nc2c1Cc1ccc(-c2ccccc2-c2nn[nH]n2)cc1 | -17.9 | -71.8 | – | –
1 | – | CCCc1nc(C)n2nc(N)nc2c1Cc1ccc(-c2ccccc2-c2nn[nH]n2)cc1 | -33.4 | -77.2 | – | –
10 | – | CCCc1nc(C)n2nc(S)nc2c1Cc1ccc(-c2ccccc2-c2nn[nH]n2)cc1 | -19.7 | -57.8 | – | –
10 | – | CCCc1nc(CO)n2nc(O)nc2c1Cc1ccc(-c2ccccc2-c2nn[nH]n2)cc1 | -21.5 | -40.6 | – | –
5 | – | CCCc1nc(C)n2nc(CO)nc2c1Cc1ccc(-c2ccccc2-c2nn[nH]n2)cc1 | -25.4 | -62.5 | – | –
8 | – | CCCc1nc(C)n2nc(CC)nc2c1Cc1ccc(-c2ccccc2-c2nn[nH]n2)cc1 | -8.9 | -69 | – | –
92 | – | CCCc1nc(COC)n2nc(O)nc2c1Cc1ccc(-c2ccccc2-c2nn[nH]n2)cc1 | -18.5 | -88.7 | – | –
111 | – | CCCc1nc(COC)n2nc(C)nc2c1Cc1ccc(-c2ccccc2-c2nn[nH]n2)cc1 | -21.8 | -44.4 | – | –
27 | – | CCCc1nc(CO)n2nc(C)nc2c1Cc1ccc(-c2ccccc2-c2nn[nH]n2)cc1 | – | -21.4 | – | –
225 | – | CCCc1nc(CC)n2nc(O)nc2c1Cc1ccc(-c2ccccc2-c2nn[nH]n2)cc1 | -46.5 | -75.8 | – | –
27 | – | CCCc1nc(C)n2nc(OC)nc2c1Cc1ccc(-c2ccccc2-c2nn[nH]n2)cc1 | – | -26.2 | – | –
30 | – | CCCCc1nc(C)n2nc(O)nc2c1Cc1ccc(-c2ccccc2-c2nn[nH]n2)cc1 | -22.1 | -91.5 | – | –
